Assay results reported in ChEMBL document CHEMBL3758168, “Hybrid triazoles: Design and synthesis as potential dual inhibitor of growth and efflux inhibition in tuberculosis” (Eur J Med Chem, 2016).
Converted amounts (≈) assume the structure as drawn.

Columns and labels:
Type in all cases: functional
[1] = system: Mycolicibacterium smegmatis; assay: Anti-tubercular activity against Mycobacterium smegmatis MC2 155 ATCC 700084 after 3 days by microdilution method; conditions: MC2 155 ATCC 700084, 72 h
Outline: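 M. smegmatis mc2155 grown in MB7H9 + 10% OADC at 37 °C with shaking to OD600 0.8. Inoculum set to 0.5 McFarland, diluted 1:100, and mixed 1:1 with two-fold serial dilutions in MB7H9. Plates incubated 3 days at 37 °C with growth and sterility controls. MIC taken as the lowest concentration with no visible growth.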

[2] = system: Mycobacterium tuberculosis; assay: Antibacterial activity against Mycobacterium tuberculosis H37Rv ATCC 27294T assessed as ethidium bromide MIC at 64 ug/ml after 7 days by microdilution checkerboard assay; conditions: 168 h
Outline: (§1)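 Two-dimensional checkerboard in H37Rv at 10^5 CFU/ml in MB7H9/OADC. Partner drug (amikacin, EtBr, isoniazid, ofloxacin or rifampin) two-fold serially diluted across columns 3-11. Test compound two-fold serially diluted down rows 2-6. Plates incubated 7 days at 37 °C, then MTT added overnight. […] Run in triplicate.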

[3] = system: Mycobacterium tuberculosis; assay: Antibacterial activity against Mycobacterium tuberculosis H37Rv ATCC 27294T assessed as ethidium bromide MIC at 4 ug/ml after 7 days by microdilution checkerboard assay; conditions: 168 h; outline: as §1
[4] = system: Mycobacterium tuberculosis; assay: Antibacterial activity against Mycobacterium tuberculosis H37Rv ATCC 27294T assessed as ethidium bromide MIC at 16 ug/ml after 7 days by microdilution checkerboard assay; conditions: 168 h; outline: as §1
[5] = system: Mycobacterium tuberculosis; assay: Antibacterial activity against Mycobacterium tuberculosis H37Rv ATCC 27294T assessed as ofloxacin MIC at 4 ug/ml after 7 days by microdilution checkerboard assay; conditions: 168 h; outline: as §1
[6] = system: Mycobacterium tuberculosis; assay: Antibacterial activity against Mycobacterium tuberculosis H37Rv ATCC 27294T assessed as amikacin MIC at 32 ug/ml after 7 days by microdilution checkerboard assay; conditions: 168 h; outline: as §1
[7] = system: Mycobacterium tuberculosis; assay: Antibacterial activity against Mycobacterium tuberculosis H37Rv ATCC 27294T assessed as amikacin MIC at 4 ug/ml after 7 days by microdilution checkerboard assay; conditions: 168 h; outline: as §1
[8] = system: Mycobacterium tuberculosis; assay: Antibacterial activity against Mycobacterium tuberculosis H37Rv ATCC 27294T assessed as isoniazid MIC at 8 ug/ml after 7 days by microdilution checkerboard assay; conditions: 168 h; outline: as §1
[9] = system: Mycobacterium tuberculosis; assay: Antibacterial activity against Mycobacterium tuberculosis H37Rv ATCC 27294T assessed as isoniazid MIC at 4 ug/ml after 7 days by microdilution checkerboard; conditions: 168 h; outline: as §1
[10] = system: Mycobacterium tuberculosis; assay: Antibacterial activity against Mycobacterium tuberculosis H37Rv ATCC 27294T assessed as amikacin MIC at 8 ug/ml after 7 days by microdilution checkerboard assay; conditions: 168 h; outline: as §1
[11] = system: Mycobacterium tuberculosis; assay: Antibacterial activity against Mycobacterium tuberculosis H37Rv ATCC 27294T assessed as amikacin MIC at 16 ug/ml after 7 days by microdilution checkerboard assay; conditions: 168 h; outline: as §1
[12] = system: Mycobacterium tuberculosis; assay: Antibacterial activity against Mycobacterium tuberculosis H37Rv ATCC 27294T assessed as rifampin MIC at 128 ug/ml after 7 days by microdilution checkerboard assay; conditions: 168 h
Outline: (§2)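 M. tuberculosis H37Rv grown in MB7H9 + 10% OADC at 37 °C to OD600 0.8; plates inoculated at 10^5 CFU/ml. Rifampicin two-fold serially diluted across columns, test compound two-fold diluted down rows (two-dimensional checkerboard). Sealed, 37 °C for seven days, then MTT added and incubated overnight. MIC read as no colour change. Triplicate.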

[13] = system: Mycobacterium tuberculosis; assay: Antibacterial activity against Mycobacterium tuberculosis H37Rv ATCC 27294T assessed as rifampin MIC at 2 ug/ml after 7 days by microdilution checkerboard assay; conditions: 168 h; outline: as §2

CCCSc1nnc(COc2ccccc2C2=NOC(c3ccc(Cl)cc3Cl)C2)n1NC(=O)CCl (stereo not drawn)
MIC [1]: 4 µg/mL (≈ 7.21 µM) | MIC [2]: 6.25 µg/mL | MIC [3]: 12.5 µg/mL | MIC [4]: 12.5 µg/mL | MIC [5]: 2 µg/mL | MIC [6]: 1 µg/mL | MIC [7]: 1 µg/mL | MIC [8]: 0.1 µg/mL | MIC [9]: 0.1 µg/mL | MIC [10]: 1 µg/mL | MIC [11]: 1 µg/mL | MIC [12]: 0.0156 µg/mL | MIC [13]: 0.5 µg/mL
